In the RNAGym collection of RNA variant scans (doi:10.1126/science.aae0568):
Variants at the floor of the assay were thinned out.

B1: tRNA (parent)
chain: GUUCCGUUGGCGUAAUGGUAACGCGUCUCCCUCCUAAGGAGAAGACUGCGGGUUCGAGUCCCGUACGGAACG

Variants of: B1
Experiment: yeast fitness relative to wild type (ratio to wild type); higher = fitter; tRNA-Arg(CCU), competitive growth, 37 C, YPD
How it was run: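 Variants of the tRNA-Arg(CCU) gene, chemically synthesised with a 3% per-site mutation rate at 69 sites, were placed at the native genomic locus in Saccharomyces cerevisiae. The pooled strains were competed in YPD at 37°C for 24 hours in six parallel replicates. Gene amplicons from the start population and from each end population were read by 100-nucleotide paired-end sequencing. Darwinian fitness relative to wild type came from changes in genotype frequencies; genotypes needed ≥ 100 starting reads, and estimates < 0.5 were set to 0.5.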

Row | Variant | yeast fitness
1 | A42G G56U | 0.565
2 | U16G C60A | 0.606
3 | U7A A15G C34G | ≤ 0.5
4 | G17C G50C | 0.536
5 | C4U C22U C33U | 0.565
6 | C34A G39C A40C G56C C61G C62G | ≤ 0.5
7 | U8A C11A C31G | ≤ 0.5
8 | G48C U54G C55U | ≤ 0.5
9 | G17U G25A U28G G58A C66G | ≤ 0.5
10 | C31A C33A | 0.509
11 | U13A G17A G51A C62U G67C | ≤ 0.5
12 | U32G A37U U64C | ≤ 0.5
13 | C4A C5A A20U | 0.605
14 | C34G G51C | 0.609
15 | C5U G18A A37C C61U | ≤ 0.5
16 | U7C G9A C31G | 0.77
17 | A20C U64A G67A | ≤ 0.5
18 | A21G C27U C30G U32G C46G G48A C60A | 0.561
19 | A20C A37G C49G U53A C60U A69C | 0.57
20 | G6C C46G C62U C66U | 0.533
21 | U26G G50C A57G | 0.529
22 | U32C C33A G51C G68A | ≤ 0.5
23 | U8A C27A A37U G67U | 0.612
24 | U26C C61U C62G | ≤ 0.5

Row | Variant | yeast fitness
25 | U2C A21C | 0.775
26 | G12C U32G C33G G58A | ≤ 0.5
27 | A21U C29A | 0.751
28 | A21G G68U | 1.07
29 | C27G C31A A57U | 0.573
30 | C49G C66A | 0.654
31 | A14G U32C C55U | ≤ 0.5
32 | U26C U53C A57U C66G | ≤ 0.5
33 | C4G G6C U8G G17A U32C | ≤ 0.5
34 | G10A U16A | 0.708
35 | U28A A37G G51C A57C | ≤ 0.5
36 | C29G G44C C49G A57C | 0.598
37 | C4U C24G | 0.591
38 | G6C A36C A40G G48A A65U C66U A69U | ≤ 0.5
39 | U13G C29U C33U G63A | ≤ 0.5
40 | C30A A43G G50C | 0.767
41 | U8G G17A C31A C66U | ≤ 0.5
42 | C11U A21C A42G C49U A69C A70G | ≤ 0.5
43 | G9C G44A C60G | ≤ 0.5
44 | A21G C34G G56A C66G | ≤ 0.5
45 | C46U G52C A57U | ≤ 0.5
46 | C4G G17A G63A C66U | ≤ 0.5
47 | A37C A40C G41C | 0.579
48 | C30U A45C A69U | 0.704

Row | Variant | yeast fitness
49 | C30G A36U C61U | 0.504
50 | A43C C46A G48C G63A | 0.62
51 | G17A C29U G67A | 0.553
52 | C5A U16A U35C A45G G50A | ≤ 0.5
53 | C5G A43U | 0.719
54 | U7A A15U U54C | ≤ 0.5
55 | C22G C24G A45C G63C | 0.563
56 | A15C A36U A42G U59C C60A | ≤ 0.5
57 | A37G A42C A70C | 0.729
58 | C5U C55G C61A | ≤ 0.5
59 | C11U U13C C24A A43C G50C | ≤ 0.5
60 | U13A C46U | 0.875
61 | C4A C5A C11G A15U U19C A21U | ≤ 0.5
62 | C4U C30A C61U | 0.812
63 | G10C C29A C33A C62U | 0.6
64 | G6C A15G G56C | ≤ 0.5
65 | C30A A37G C46U A57C | ≤ 0.5
66 | C30U G58C C66U | 0.663
67 | C5A A20C C29U C34A C46A G50A A57U C66U | ≤ 0.5
68 | U3C U59A C61G | 0.587
69 | U64C A70C | 0.967
70 | U3A C5G G56U | ≤ 0.5
71 | G12A G25A C30G G58C C66A | ≤ 0.5
72 | U28C C34U | 0.71

Row | Variant | yeast fitness
73 | G10A A20G U35G A37G | ≤ 0.5
74 | A15C A21U C62U | 0.53
75 | C29G C61A | ≤ 0.5
76 | G6A G10A U26A C27U C29A A65G G68C | ≤ 0.5
77 | C4G A21G C31G C33G | ≤ 0.5
78 | U3A G48A A57U | 0.591
79 | G9C G23A | 0.544
80 | U2G C29U U54C A57G U59C | ≤ 0.5
81 | U2A C4U A57U | ≤ 0.5
82 | G18A C34G C46A C62U A69C | ≤ 0.5
83 | U2G A14U A21C A36C C49A A65G C66G | ≤ 0.5
84 | C46G G48A G52A | 0.913
85 | A20U C46A | 0.858
86 | A21G C33G C34G | 0.547
87 | A20C C30A C33U C34U C49A C62G | ≤ 0.5
88 | G23C C33U | 0.544
89 | A20U C61U | 0.836
90 | C4U G9C C29G C34G C60G | ≤ 0.5
91 | G12A A14C C31U | ≤ 0.5
92 | U3A C5A G6C A15G U16A U26G C60G C61U | 0.514
93 | C29G C33U C61U A69C | ≤ 0.5
94 | C24U U32A U54A | ≤ 0.5
95 | U28G U64A | 0.65
96 | G18A G39U G48A C61G | ≤ 0.5

Row | Variant | yeast fitness
97 | G10C A21C C30U G41C A70U | ≤ 0.5
98 | C33U C62G A69C | 0.595
99 | A20G U47C G50C | ≤ 0.5
100 | A15G C24A U64C | ≤ 0.5
101 | C22U U28C U54A A69U | ≤ 0.5
102 | A42G A43U C46U C62U | 0.551
103 | G18C C24G A45G C55G | 0.693
104 | G17A A37C | 0.681
105 | C4U C11U C33U C62A | ≤ 0.5
106 | A42U C46U A57U | 0.538
107 | G17C C22G C55G C60A | ≤ 0.5
108 | C4U C11U G23C A37U G44A | ≤ 0.5
109 | A21G C22A G50C | ≤ 0.5
110 | U13C C55A | 0.611
111 | U26A U35G A37U A70G | ≤ 0.5
112 | C4G C22G C24U G41A | ≤ 0.5
113 | U2C C33U | 0.862
114 | U2A A36G A45C G68C | ≤ 0.5
115 | G18A C33G U53A | ≤ 0.5
116 | A14C G39A | 0.754
117 | C4A U35C G48C C55U G56A | 0.51
118 | G10C G58A C66G | ≤ 0.5
119 | C11U G68C A69U | 0.54
120 | U7C C11A C27G A57G | ≤ 0.5

Row | Variant | yeast fitness
121 | U3G A45G A69U | 0.763
122 | U16A A37G A40C U47G | ≤ 0.5
123 | U13G | 1.03
124 | U13A A45G | 0.92
125 | U7A A42C | 0.775
126 | G44C G58A | 1.02
127 | C5U G12C A42G C55A C62A | ≤ 0.5
128 | U32A G39A U54A | ≤ 0.5
129 | U8A C31G A42G G52C | ≤ 0.5
130 | G9A C11A C30G C46U | ≤ 0.5
131 | C29A U35C C66U | ≤ 0.5
132 | C5G G9C A20G A40C G58A | ≤ 0.5
133 | G39A A65U | 0.791
134 | U3C G41A U53G U59A C62G | ≤ 0.5
135 | U13C A40C | 0.882
136 | C5G C34G C49U C55U | ≤ 0.5
137 | U16A C22U C55A | 0.808
138 | C4A A45U C55U A70C | ≤ 0.5
139 | C11A C22U U35C | ≤ 0.5
140 | G9C C24U U26G A42U G52U | ≤ 0.5
141 | U16A C22A G23C C34U A36G A40U | ≤ 0.5
142 | A14U U19A A21C G48C A70G | 0.505
143 | A14U A21G C29G U59A | ≤ 0.5
144 | G6C C34U A43G G48A A57G | ≤ 0.5

Row | Variant | yeast fitness
145 | G10C C11U C24U C33G A36U | ≤ 0.5
146 | C22G U32C G67A | 0.564
147 | C4A C11A U13C A70U | ≤ 0.5
148 | C5G C22U C27U A36G | ≤ 0.5
149 | U7A U19C C27G A43U U47A A65U G67C | ≤ 0.5
150 | U2C C27G U28A A43U A70G | ≤ 0.5
151 | A37G G63C A65U | ≤ 0.5
152 | U8G A15C U28A | ≤ 0.5
153 | U16A A43C A45G | 0.988
154 | A36G A37U | 0.718
155 | U8C G39C G68A | ≤ 0.5
156 | G18A C31G | 0.666
157 | C27U U28G A40C G51A | 0.543
158 | G6C A37G A43C C62U | ≤ 0.5
159 | U7C C34U C49A G56C C62A A65C | ≤ 0.5
160 | U3C A36G C61U | 0.623
161 | G6A C30U U35C | ≤ 0.5
162 | G23C G51C | ≤ 0.5
163 | C5U G23C U26C U32A A42U A65C | ≤ 0.5
164 | U3C A15C A65C | ≤ 0.5
165 | G25C C33G C61G | ≤ 0.5
166 | C5U C33A A36C A37C A43G A70U | ≤ 0.5
167 | U53G U59C C66U | ≤ 0.5
